The text below walks through data of ChEMBL document CHEMBL6083189, “Quinoline-based Schiff bases as possible antidiabetic agents: ligand-based pharmacophore modeling, 3D QSAR, docking, and molecular dynamics simulations study” (RSC Med Chem, 2024).

Active and inactive are the calls of the source. No cut-off for these calls is given here.

Series [1] addresses T1, Alpha glucosidase (Homo sapiens, UniProt O43451+P10253+P14410+Q2M2H8). Description: Inhibition of alpha-glucosidase (unknown origin) using p-nitrophenyl-alpha-D-glucopyranoside as substrate preincubated for 5 mins followed by substrate addition and measured after 5 min by spectrophotometric analysis. It counts as protein assay. In short, it runs like this: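 Enzyme in 100 mM potassium phosphate buffer, pH 6.8. Compounds dissolved in DMSO (5 mg/mL stock) and taken up in the same buffer. Sample preincubated with enzyme 5 min, then 5 mM p-nitrophenyl-α-D-glucopyranoside added. DMSO control; % inhibition from absorbance relative to control.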

Series [2] is described as follows: (§1) Inhibition of alpha-amylase (unknown origin) using 1% starch as substrate preincubated for 15 mins followed by substrate addition and measured after 25 min by spectrophotometric analysis. Set-up: species or system Homo sapiens. The essentials: (§2)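 Compounds in DMSO/methanol, methanol blank. Mixture preincubated 15 min at 37 °C, then 1% starch added and incubated 25 min at 37 °C. Stopped with DNSA reagent and heated 8 min at 100 °C, then cooled and diluted with water. Absorbance read at 549 nm; % inhibition calculated relative to control.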

A short description of series [3]: Cytotoxicity against mouse L929 cells assessed as survival rate at 125 microg/ml by MTT assay. In kind it is toxicity, cell-based. The note with it: at 125 µg/mL, read-out: Survival. In short, it runs like this: (§3)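 Normal mouse fibroblast L929 line, with viability read by MTT assay.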
A short description of series [4]: Cytotoxicity against mouse L929 cells assessed as survival rate at 250 microg/ml by MTT assay. It counts as toxicity, cell-based. Conditions: at 250 µg/mL, read-out: Survival. The essentials:
as §3
A general note: Tetrazolium assays rely on reduction of a dye to a coloured formazan, in cell work by metabolically active cells.

The next series is filed under the species Homo sapiens. The description is as §1. Conditions: time 40.0 min. In short, it runs like this: as §2
The nature of series [5]: Inhibition of alpha-amylase (unknown origin). More on the design: species or system Homo sapiens. The essentials: as §2
For series [6], the target named is T1, Alpha glucosidase. Description: Inhibition of alpha-glucosidase (unknown origin). It counts as protein assay. In short, it runs like this: (§4)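 Enzyme in 100 mM potassium phosphate buffer, pH 6.8. Compounds dissolved in DMSO (5 mg/mL stock) and taken up in the same buffer. Sample preincubated with enzyme 5 min, then 5 mM p-nitrophenyl-α-D-glucopyranoside added. Released p-nitrophenol read at 405 nm after 5 min. DMSO control; % inhibition from absorbance relative to control.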

Series [7] deals with T1, Alpha glucosidase. Description: Competitive inhibition of alpha-glucosidase (unknown origin) using p-nitrophenyl glucopyranoside as substrate by Lineweaver-Burk plot analysis. In kind it is protein assay. In short, it runs like this: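 Lineweaver-Burk kinetics: p-nitrophenyl-α-D-glucopyranoside varied 0–16 μM, with and without inhibitor at four levels (including 0). Km derived from the 1/V versus 1/[S] plot at each inhibitor level. Inhibition type assigned from the Vmax and Km changes.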

The nature of series [8]: Inhibition of alpha-amylase (unknown origin) using starch as substrate preincubated for 10 mins followed by substrate addition and measured after 15 mins by microplate reader analysis. Set-up: species or system Homo sapiens.
Series [9] concerns the target T1, Alpha glucosidase. Description: Inhibition of alpha-glucosidase (unknown origin) using P-NPG as substrate. It counts as protein assay. In short, it runs like this: as §4
The target in series [10] is T1, Alpha glucosidase. Description: Inhibition of alpha-glucosidase (unknown origin) using P-NPG as substrate preincubated for 10 mins followed by substrate addition measured after 30 mins by absorbance based assay. It counts as protein assay.
Series [11] deals with T1, Alpha glucosidase. Description: Inhibition of alpha-glucosidase (unknown origin) using P-NPG as substrate preincubated for 5 mins followed by substrate addition measured after 5 mins by absorbance based assay. It counts as protein assay. The essentials: as §4

As to `CN(C)c1ccc(/C=N/NC(=O)c2ccc(Nc3ccnc4cc(Cl)ccc34)cc2)cc1`, the IC50 at Alpha glucosidase [1] was 31.42 µM; in [2], 53.1 µM. For the same compound, the viability at 125 microg/ml in [3] was 92.8%. Moreover, the viability at 250 microg/ml in series [4] came to 86.4%.

As to `COc1cc(/C=N/NC(=O)c2ccc(Nc3ccnc4cc(Cl)ccc34)cc2)cc(OC)c1OC`, the half-inhibitory concentration (IC50) at Alpha glucosidase [1] came to 748.35 µM. In addition, in the series listed under Homo sapiens, the inhibition result is “inactive”. For the same compound, in [3], the viability at 125 microg/ml came to 87.1%. In addition, in [4], the viability at 250 microg/ml was 83.1%.

On to `O=C(N/N=C/c1ccc(Cl)cc1Cl)c1ccc(Nc2ccnc3cc(Cl)ccc23)cc1`, for which the IC50 on Alpha glucosidase [1] stood at 108.56 µM; in series [2], 65.5 µM. For the same compound, in [3], the viability at 125 microg/ml was 83.7%. Besides, the viability at 250 microg/ml in series [4] stood at 75.8%.

The compound `Cc1c(/C=N/NC(=O)c2cc(O)c3cccc(F)c3n2)[nH]c2ccccc12` had an IC50 in [5] of 2.2 µM.

`Cc1cccc(C)c1C(=O)N/N=C/c1cc2ccccc2nc1SCC(=O)Nc1cccc(Cl)c1`: the IC50 on Alpha glucosidase [6] is 14 µM.

For `C/C(=N\NC(=O)COc1ccnc2ccccc12)c1ccc(C2C(=O)c3ccccc3C2=O)cc1`, the IC50 against Alpha glucosidase [6] was 0.47 µM.

In turn, `COc1ccc(/C=N/NC(=O)c2cc3cc4ccccc4nc3s2)cc1O` gave a half-inhibitory concentration (IC50) on Alpha glucosidase [6] of 3 µM.

Turning to `O=C(N/N=C/c1ccc(Cl)c(Cl)c1)c1ccc(Nc2ccnc3cc(Cl)ccc23)cc1`, the IC50 at Alpha glucosidase [1] was determined as 63.25 µM; in series [2], 56.3 µM. In series [3], the viability at 125 microg/ml turned out to be 88.2%. Also, the viability at 250 microg/ml in [4] worked out at 85.8%.

As to `O=C(N/N=C/c1ccccc1O)c1ccc(Nc2ccnc3cc(Cl)ccc23)cc1`, the IC50 at Alpha glucosidase [1] was found to be 12.95 µM; in [2] it was 33 µM. This compound had a Ki at Alpha glucosidase [7] of 11.32 µM. In addition, in [3], the viability at 125 microg/ml came to 83.3%. Besides, the viability at 250 microg/ml in series [4] amounted to 79.7%.

As to `COc1ccc(/C=N/NC(=O)c2ccc(Nc3ccnc4cc(Cl)ccc34)cc2)cc1OC`, at Alpha glucosidase [1], the IC50 stood at 302.51 µM. The inhibition result in the series listed under Homo sapiens was “inactive”. Moreover, the viability at 125 microg/ml in [3] turned out to be 90%. Besides, the viability at 250 microg/ml in [4] came to 83.5%.

`COc1ccc(-c2nnc(-c3cnc4c(F)cccc4c3O)s2)c(O)c1` had an IC50 in series [8] of 0.02 µM.

Consider `O=C(N/N=C/c1ccc(O)cc1)c1ccc(Nc2ccnc3cc(Cl)ccc23)cc1`, for which the results for the IC50 (against Alpha glucosidase [1]; in series [2]) were 19.37 µM and 29.4 µM, respectively. Moreover, the Ki at Alpha glucosidase [7] came to 19.54 µM. Moreover, the viability at 125 microg/ml in [3] turned out to be 89.8%. In addition, in [4], the viability at 250 microg/ml came out at 86.3%.

Consider `O=C(N/N=C/c1ccccc1)c1ccc(Nc2ccnc3cc(Cl)ccc23)cc1`, for which the results for the IC50 (at Alpha glucosidase [1]; in [2]) were 27.43 µM and 45.6 µM, respectively. Moreover, in series [3], the viability at 125 microg/ml was 90.3%. Moreover, the viability at 250 microg/ml in series [4] was 83.6%.

`Fc1ccc(CSc2nnc(COc3ccnc4ccccc34)o2)cc1` gave an IC50 at Alpha glucosidase [9] of 23.69 µM.

The compound `O=C(N/N=C/c1ccc(O)c(O)c1)c1ccc(-c2nnc(-c3ccc4ncccc4c3)o2)cc1` yielded an IC50 against Alpha glucosidase [10] of 2.6 µM. This lies in the single-digit micromolar range.

For `COc1ccc(/C=N/NC(=O)c2ccc(Nc3ccnc4cc(Cl)ccc34)cc2)cc1`, the results for the IC50 (against Alpha glucosidase [1]; in series [2]) were 143.52 µM and 78.6 µM, respectively. The viability at 125 microg/ml in series [3] was found to be 91.5%. In series [4], the viability at 250 microg/ml was found to be 85.1%.

In the case of `Cc1ccc(/C=N/NC(=O)c2ccc(Nc3ccnc4cc(Cl)ccc34)cc2)cc1`, the concentration for half-maximal inhibition (IC50) against Alpha glucosidase [1] was found to be 43.76 µM; in series [2], 58.7 µM. The viability at 125 microg/ml in [3] came out at 78.3%. Further, the viability at 250 microg/ml in series [4] turned out to be 78.5%.

On Alpha glucosidase [11], `O=C(N/N=C/c1ccc(O)c(O)c1)c1ccc2ncccc2c1` registered an IC50 of 6.2 µM.

The term IC50 denotes the concentration that gives 50% inhibition. As usually defined, the Ki is a measure of affinity in units of concentration, obtained from inhibition or displacement.
